# Apaf1 inhib – human Apaf-1 inhibition | O14727 | reconstituted apoptosome caspase-3 activity, DEVD-Rh110 fluorescence | inhibition, % at 20 µM | 0.71% of 330,000 active | AID 489030; active = inhibition of at least 40% at 20 µM;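 note: plate controls were DMSO wells for no effect and DEVD-CHO caspase inhibitor wells for full effect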
#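 Material: reconstituted apoptosome with Apaf-1, cytochrome c, caspase-9, procaspase-3, dATP. Technique: Rh110 fluorescence intensity. Buffer or medium: pH 7.5 Hepes buffer with CHAPS, BSA, DTT. Times: 30 min plus 50 min, RT.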
# PAD4 inh – blocks human protein arginine deiminase 4. Q9UM07. recombinant PAD4, RCA probe fluorescence polarization. inhibition, % at 6.36 µM. 0.41% of 330,000 active;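 active = percent inhibition above a cutoff equal to the mean of all tested compounds plus 3 SD, cut at about 15% in these data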;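 note: 0% = PAD4 with RCA probe and DMSO and 100% = probe without PAD4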
# GSTO1 inh – GSTO1 inhibition, counter-screen for RBBP9 inhibitors; P78417; recombinant GSTO1, activity-based probe fluorescence polarization; inhibition, % at 5.96 µM; 1.1% of 300,000 active; AID 1974;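 active = inhibition above the campaign mean inhibition plus 3 SD, cut at about 35% in these data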;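 note: 0% = GSTO1-1 with DMSO and 100% = wells lacking GSTO1-1 enzyme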
# PRMT1 inh – PRMT1 (human) inhibition, primary screen | inhibition, % at 2.79 µM | 1.3% of 370,000 active | recombinant PRMT1, activity-based probe fluorescence polarization;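 active = inhibition above about 21% made by adding two undisclosed values, limit read from the data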
# TDP2 inh – TDP2 (human) inhibition, absorbance primary screen; recombinant TDP2, T5PNP hydrolysis, p-nitrophenol absorbance 415 nm; inhibition, % at 12.8 µM; 0.34% of 370,000 active; AID 720702;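 active = inhibition above the mean of all tested compounds plus 3 SD, set per campaign, cut at about 25% in these data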;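 note: 0% = DMSO with enzyme and 100% = buffer with substrate but no TDP2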
# Target sequence (O95551 whole entry, looked up): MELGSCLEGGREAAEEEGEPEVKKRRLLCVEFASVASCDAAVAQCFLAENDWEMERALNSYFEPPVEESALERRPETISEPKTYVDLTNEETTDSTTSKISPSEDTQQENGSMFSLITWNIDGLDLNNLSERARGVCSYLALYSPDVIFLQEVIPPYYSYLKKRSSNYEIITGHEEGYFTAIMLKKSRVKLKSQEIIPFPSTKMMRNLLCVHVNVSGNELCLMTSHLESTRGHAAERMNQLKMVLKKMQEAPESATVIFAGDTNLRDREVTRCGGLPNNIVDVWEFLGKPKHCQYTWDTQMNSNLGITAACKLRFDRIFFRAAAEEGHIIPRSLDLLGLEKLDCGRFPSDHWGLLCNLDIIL
#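 Read-out basis: percent inhibition. System: recombinant human TDP2. Buffer or medium: Mg2+-containing Tris-HCl buffer, pH 7.5. Repeats: single replicate. Timing: reaction 2 h, 37 °C. Benchmarks: high control without enzyme, low control DMSO plus TDP2. Probe or stimulus: 5 mM T5PNP. Doses: 12.8 µM only. Measured by: epi absorbance of p-nitrophenol freed from T5PNP by hydrolysis.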
# Apaf-1 inh conf2 – Apaf-1 inhibition, single-dose confirmed. reconstituted apoptosome, caspase-3 DEVD-Rh110 fluorescence. AID 504614. 25% of 1,800 active. inhibition, % at 20 µM. shares compounds with Apaf1 inhib;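 active = mean inhibition of at least 40% at 20 µM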;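 note: plate controls were DMSO wells for no effect and DEVD-CHO caspase inhibitor control wells for full effect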
# Rh110 interf inh – interferes with Rh110 fluorescence, flagging false Apaf-1 inhibitors; activation (fluorescence interference), % at 20 µM; 1,800 tested, under 10 active; shares compounds with Apaf1 inhib; Rh110 fluorescence interference, quenched caspase reaction;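 active = signal rise of 40% or more at 20 µM, treated as a fluorescence artifact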
# Apaf1 inh interf – shows fluorescence interference in the Apaf-1 inhibitor assay format. IC50, µM. 460 tested, under 10 active. fluorescence interference counterscreen, Apaf-1 assay format. shares compounds with Apaf1 inhib; call rule not given here
# * marks the source's active call; other numbers are inactive results; nt = no result shown. An excerpt weighted towards active compounds, which were near 2.6% of everything screened.
SMILES,Apaf1 inhib,PAD4 inh,GSTO1 inh,PRMT1 inh,TDP2 inh,Apaf-1 inh conf2,Rh110 interf inh,others
NC1=NC[C@H](Cc2ccc(O)cc2)N1CCC12CC3CC(CC(C3)C1)C2,49*,4,2,-4,-8,12,5,
COc1cc(/C=C/c2cc[n+](C)cc2)ccc1OCC(=O)Nc1ccc(Cl)c(Cl)c1,73*,-2,0,-3,6,46*,6,Apaf1 inh interf=>100
CCn1c2ccccc2c2nnc(SCC(=O)c3c(N)n(C)c(=O)n(C)c3=O)nc21,54*,-1,-1,1,11,12,8,
O=C(c1ccc([N+](=O)[O-])o1)N(Cc1nnc(-c2ccccc2Cl)o1)C1CC1,51*,6,nt,0,10,41*,5,Apaf1 inh interf=>100
Cc1ccc2cc(CN(Cc3ccc4c(c3)OCO4)Cc3nnnn3Cc3ccco3)c(=O)[nH]c2c1,20,-7,-3,5,-4,nt,nt,
COc1cc(/C=C/C(=O)OCC(=O)NC(=O)NC(C)C)ccc1OCC#N,6,-1,-3,3,-3,nt,nt,
CCCOc1ccc(N2C(=O)CC(NCc3ccc(S(N)(=O)=O)cc3)C2=O)cc1 (centres undefined),4,0,-1,18,6,nt,nt,
O=C1OCC2=Nc3cccc4cccc(c34)N12,nt,nt,nt,3,4,nt,nt,
COc1ccc(CCN(C)C(=O)C2CC(=O)N(Cc3ccc(C)cc3)C2)cc1OC (centres undefined),56*,-2,nt,-1,-7,33,5,
CCCN(CC(=O)Nc1ccccc1C)C(=O)CCCOc1ccc(Br)cc1,53*,-3,nt,2,4,43*,9,Apaf1 inh interf=>100
CCN(C(=S)Nc1cccnc1)c1cccc2ccccc12,85*,-11,14,4,-2,12,-4,
CN(C)C(=O)c1ccc(NC(=O)c2sccc2-c2ccccc2)cc1,45*,-1,2,-1,-11,31,1,
Cc1cc(SCC(=O)N/N=C/c2ccc(O)c(O)c2O)c(C)cc1Br,49*,4,18,35*,-3,31,8,
CCOc1cc(/C=C/C(=O)Nc2ccc(C(=O)NCCN(CC)CC)cc2)ccc1OCC(C)C,47*,2,-17,-3,-4,40,21,
COC(=O)C1=C(C)N(Cc2ccccc2)C(=NCc2cccc(Cl)c2)N[C@H]1c1ccccc1,56*,1,nt,nt,nt,16,12,
CC(=O)Nc1cc(-c2ccccc2N(C)C)cn2c(-c3ccccc3)cnc12,nt,nt,nt,6,2,nt,nt,
CCCOc1cc2c(C#N)c(N3CCCC3)nc(N)c2c(N)n1,98*,-16,5,9,2,73*,3,Apaf1 inh interf=>100
CCN(CC(=O)Nc1ccc2c(c1)OCCO2)C(=O)/C=C/c1ccc(OC)cc1OC,64*,3,8,-2,9,37,15,
O=C1CC(NCc2ccco2)C(=O)N1CCc1ccccc1 (centres undefined),0,3,6,-1,0,nt,nt,
CCCc1cc(=O)n2nc(N3CCC(C(=O)N4CCN(c5cccc(OC)c5)CC4)CC3)sc2n1,15,-3,-4,1,-14,nt,nt,
Cc1ccc(-n2c(CCC(=O)O)ccc2-c2cccs2)cc1,-5,-6,3,12,5,nt,nt,
CN1CCc2c(sc(/N=C/c3cccs3)c2C(N)=O)C1,2,-2,7,nt,nt,nt,nt,
CCOC(=O)[C@@]12CN(C(=O)OC(C)(C)C)CC=C1N(Cc1ccc(OC)cc1)C(=O)[C@H]2CC(=O)NCc1cccc2ccccc12,nt,nt,nt,0,2,nt,nt,
CN(C)CCCNC(=O)C[C@H]1C[C@H](C(=O)N2CCOCC2)[C@@]2(CCC3CCCC3)c3[nH]c4cc(-c5ccco5)ccc4c3CCN2C1=O,67*,8,nt,3,6,28,3,
Nc1ccc2cn[nH]c2c1,52*,-3,6,1,1,30,-5,

# Screening data as filed in PubChem.
